According to PubChem BioAssay:
Active and inactive are the calls of the source.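 The calls were made as follows, unless noted: active = NADPH fluorescence slope more negative than the mean of all samples by about 3 SD, 99.7% confidence; inactive = the rest.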

Legend:
[1] = inhibitors of TNFa-induced NFkB p65 translocation, primary screen, imaging, HUVEC, MLSMR starter and 10KST1 sets (AID 438;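 active = inhibition above 20% together with a positive visual image hit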;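 also: compound added about 3h40 before a 20 min TNFalpha stimulation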;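 as to inhibition: signal is the nuclear over cytoplasmic p65 intensity ratio per well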); conditions: HUVEC TNFa-induced p65 nuclear translocation; cell count: measured here: nuclei count (cytotoxicity indicator), at 2.08 µM; inhibition: at 2 µM, stronger effect = higher value, 0% TNFa-plus-vehicle, 100% no-TNFa wells
[2] = endothelial E-selectin expression blockers – imaging, HUVEC, immunofluorescence, MLSMR starter and 10KST1 sets, primary screen (AID 487;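 active = visually confirmed hit in the image check and inhibition above 20%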;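 as to inhibition: signal is fraction of cell area covered by stained E-selectin grains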;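 as to nuclei count: 100% = median nuclei count of all wells on the same plate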); conditions: HUVEC TNFalpha-induced E-selectin immunofluorescence imaging, at 2 µM; inhibition: stronger effect = higher value; nuclei count: measured here: cell number, toxicity
[3] = Primary imaging screen for DUSP6 inhibitors that restore phospho-Erk in transfected HeLa cells, chemical complementation (AID 609;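 active = compounds giving at least 50% inhibition in the cell-based MKP-3 phosphatase rescue imaging test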;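 as to inhibition: phospho-Erk level distribution per well compared with pooled transfected vehicle control wells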); conditions: HeLa MKP-3 transfected, phospho-Erk imaging KS statistic, at 10 µM, cells stimulated with TPA for 15 min
[4] = target: Dual specificity protein phosphatase 6 (Homo sapiens) (UniProt Q16828); assay: as above; conditions: HeLa MKP-3 transfected, phospho-Erk imaging KS statistic; at 10 µM; stronger effect = higher value; cells stimulated with TPA for 15 min
Chain of Dual specificity protein phosphatase 6 (Homo sapiens) (Q16828 whole entry, looked up): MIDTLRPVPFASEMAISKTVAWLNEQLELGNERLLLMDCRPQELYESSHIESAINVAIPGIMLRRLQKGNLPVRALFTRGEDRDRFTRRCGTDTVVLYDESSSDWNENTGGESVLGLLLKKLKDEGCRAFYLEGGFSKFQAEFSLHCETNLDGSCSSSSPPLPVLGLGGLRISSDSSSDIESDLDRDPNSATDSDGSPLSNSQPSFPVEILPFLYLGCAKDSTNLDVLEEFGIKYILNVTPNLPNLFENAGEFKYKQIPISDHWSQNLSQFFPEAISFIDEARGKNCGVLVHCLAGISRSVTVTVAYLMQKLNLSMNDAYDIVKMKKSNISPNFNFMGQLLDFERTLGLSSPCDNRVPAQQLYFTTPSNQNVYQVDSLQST

[5] = target: Voltage-gated potassium channel subunit beta-2 (Rattus norvegicus) (UniProt P62483); assay: inhibitors of rat Kvbeta2 reductase activity – biochemical, NADPH fluorescence, primary screen (AID 622;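 active = fluorescence slope higher than the sample average by over 3 SD, cut at about -0.22 in these data, passing the limit was not always enough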;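 also: slope of raw intensity against log time taken from 70 to 1610 s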); conditions: recombinant KvBeta, 4-cyanobenzaldehyde reduction, at 10 µM, stronger effect = higher value
Chain of Voltage-gated potassium channel subunit beta-2 (Rattus norvegicus) (P62483 whole entry, looked up): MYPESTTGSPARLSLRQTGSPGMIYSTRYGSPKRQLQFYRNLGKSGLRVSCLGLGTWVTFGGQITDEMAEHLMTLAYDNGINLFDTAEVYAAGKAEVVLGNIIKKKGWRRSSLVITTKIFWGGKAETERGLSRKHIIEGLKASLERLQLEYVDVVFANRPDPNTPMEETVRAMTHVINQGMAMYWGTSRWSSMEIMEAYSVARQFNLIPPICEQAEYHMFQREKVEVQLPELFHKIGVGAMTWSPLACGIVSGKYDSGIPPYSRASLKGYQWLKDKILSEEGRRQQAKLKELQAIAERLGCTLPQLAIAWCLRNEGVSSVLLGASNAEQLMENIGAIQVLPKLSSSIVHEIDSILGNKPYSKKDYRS

[6] = target: Voltage-gated potassium channel subunit beta-2 (Rattus norvegicus) (UniProt P62483); assay: enhancers of rat Kvbeta2 NADPH turnover – biochemical, NADPH fluorescence, primary screen (AID 623); conditions: Recombinant KvBeta, NADPH fluorescence decrease slope, 10 min; at 10 µM; stronger effect = lower value;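 also: fluorescence intensity change per second fitted from 20 to 320 s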
[7] = target: Muscarinic acetylcholine receptor M4 (Homo sapiens) (UniProt P08173); assay: M4-linked GIRK flux change, two-sided – cell-based, HEK293 M4/GIRK, thallium flux, BTC-AM, M4 allosteric agonist project, primary screen (AID 625;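 active = fluorescence slope after compound addition differing from the mean of all tested samples at 99.7% confidence, mostly higher but some lower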;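 also: thallium influx through GIRK channels coupled to M4 in HEK293 cells with BTC-AM dye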); conditions: at 10 µM, actives lie on both sides
Chain of Muscarinic acetylcholine receptor M4 (Homo sapiens) (P08173 whole entry, looked up): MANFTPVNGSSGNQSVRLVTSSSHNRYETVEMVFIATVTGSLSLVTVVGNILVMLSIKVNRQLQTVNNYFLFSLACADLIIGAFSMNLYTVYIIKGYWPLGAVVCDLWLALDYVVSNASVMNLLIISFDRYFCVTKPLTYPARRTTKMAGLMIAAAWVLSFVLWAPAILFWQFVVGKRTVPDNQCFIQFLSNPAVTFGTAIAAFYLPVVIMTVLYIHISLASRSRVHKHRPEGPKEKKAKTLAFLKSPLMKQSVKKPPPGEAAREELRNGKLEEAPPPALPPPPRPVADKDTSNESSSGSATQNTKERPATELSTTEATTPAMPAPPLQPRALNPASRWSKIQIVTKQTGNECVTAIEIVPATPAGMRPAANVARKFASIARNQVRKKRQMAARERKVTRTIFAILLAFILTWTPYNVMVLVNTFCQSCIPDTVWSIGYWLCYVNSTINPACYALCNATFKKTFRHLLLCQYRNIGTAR
Outline: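 Material: M4/GIRK1/GIRK2 stable HEK293 cell line. Medium: pH 7.3 thallium assay buffer. Dosing: single compound concentration, 10 µM final. Schedule: 1 h dye loading, 2 min kinetic read. Measured by: kinetic fluorescence with BTC-AM dye. Read-out: post-addition slope, 15–24 s, of baseline-normalized fluorescence. Benchmarks: carbachol and DMSO controls.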

[8] = inhibitors of larval lipid processing in zebrafish, primary screen, whole organism, PED6 fluorescence, gall bladder and intestine (AID 686;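 active = a full or partial loss of lipid-probe fluorescence in the fish gall bladder, intestine or both, judged by eye; inactive = no fluorescence loss, or compound toxic to the fish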;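 also: larvae 5 to 7 days old with five fish per well; signal comes from phospholipase A2 cleavage of quenched PED6 carried via bile; overnight exposure to compound and PED6 before scoring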); conditions: Zebrafish larvae PED6 lipid processing, fluorescence scoring; screened at 20 µM (by protocol)
Outline: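 System: live zebrafish larvae aged 5-7 days, whole organism; measure: graded gall bladder and intestinal fluorescence inhibition per well; incubation: overnight exposure; reagent: ingested quenched lipid PED6 at 100 nM; signal: By-eye fluorescence microscopy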

[9] = loss of swimming-algae plug formation – whole organism, Chlamydomonas reinhardtii, WT vs cilia-less mutant, absorbance, 96-well, primary screen (AID 463189;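 active = inhibition at or above 50% relative to wild type and mutant plate controls; inactive = inhibition below 50%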;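 also: 0% = wild type cc124 cells in DMSO and 100% = ciliumless bld1 mutant cells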); conditions: Chlamydomonas reinhardtii gravitaxis, OD600 absorbance, 2 days; at 10 µM; stronger effect = higher value
[10] = measured here: cell density z-score
[11] = measured here: nuclear c-Myc green intensity z-score
[12] = measured here: nuclear pErk red intensity z-score, stronger effect = higher value

Row | SMILES | cell count [1] | inhibition [1] | inhibition [2] | nuclei count [2] [%] | z-score [3, 10] | z-score [3, 11] | z-score [3, 12] | inhibition [4] | fluorescence slope [5] | NADPH fluorescence slope [6] | fluorescence slope [7] | outcome [8] | inhibition [9]
1 | CC(=O)C1=C(O)C(=O)N(c2ccc(S(N)(=O)=O)cc2)C1c1ccccc1F (centres undefined) | 382 | -5.4% (inactive) | 14.5% (inactive) | 138 | -0.839 | -1.6 | 0.715 | 11.9% (inactive) | -0.476 (inactive) | -0.000111 (inactive) | 0.00408 (inactive) | inactive | -4.73% (inactive)
2 | COC(=O)C(NC(C)=O)(Nc1ccc(Br)cn1)C(F)(F)F (centres undefined) | 555 | 1.7% (inactive) | 54.1% (inactive) | 88.1 | -1.18 | 0.658 | 0.74 | -4.59% (inactive) | -0.471 (inactive) | 3.7e-06 (inactive) | 0.00445 (inactive) | inactive | 4.13% (inactive)
3 | CSc1cc(C)nc(N(C)C(C)=O)n1 | 672 | -1.4% (inactive) | -9.4% (inactive) | 145 | -2.7 | 1.16 | 0.496 | 5.35% (inactive) | -0.421 (inactive) | -5.5e-05 (inactive) | 0.00511 (inactive) | inactive | -6.47% (inactive)
4 | CCOC(=O)c1c(NC(=O)CN2CCOCC2)sc2c1CC(C)(C)OC2 | 525 | -12.5% (inactive) | -92.8% (inactive) | 146 | 0.295 | -0.682 | -0.184 | 3.49% (inactive) | -0.465 (inactive) | -4.6e-05 (inactive) | 0.00443 (inactive) | inactive | -12.3% (inactive)
5 | CC(NC(=O)Nc1ccc(O)cc1)(C(F)(F)F)C(F)(F)F | 709 | -15.9% (inactive) | -16.4% (inactive) | 151 | -0.386 | 1.06 | 0.803 | -3.95% (inactive) | -0.461 (inactive) | -4.3e-05 (inactive) | 0.00553 (inactive) | inactive | 0.534% (inactive)
6 | Nc1c(C(=O)NCc2ccco2)sc2nc(N3CCOCC3)c3c(c12)CCCC3 | 510 | -3.3% (inactive) | 21.6% (inactive) | 169 | -0.827 | 1.22 | 1.35 | 7.93% (inactive) | -0.0309 (active) | 4.6e-08 (inactive) | 0.00375 (inactive) | inactive | 7.67% (inactive)
7 | CCOc1ccc(S(=O)(=O)N(C)CCO)cc1-c1nc2c(C(C)(C)C)nn(C)c2c(=O)[nH]1 | 637 | 4.6% (inactive) | -94.9% (inactive) | 165 | 0.365 | 1.27 | -0.248 | 1.12% (inactive) | -0.484 (inactive) | -3.4e-05 (inactive) | 0.00687 (inactive) | inactive | 8.59% (inactive)
8 | CCCCOc1ccc(C(=O)N2CCCC2C(=O)O)cc1 (centres undefined) | 675 | 2.7% (inactive) | 22.4% (inactive) | 146 | 0.371 | 0.251 | 0.422 | -13.3% (inactive) | -0.458 (inactive) | -4.7e-05 (inactive) | 0.00494 (inactive) | inactive | 7.22% (inactive)
9 | CCCOc1ccc(C2/C(=C(/O)c3ccccc3)C(=O)C(=O)N2CCCN(C)C)cc1OC (centres undefined) | 399 | -2.9% (inactive) | -92.3% (inactive) | 157 | 0.261 | -0.731 | -0.508 | 18.2% (inactive) | -0.463 (inactive) | -0.000127 (inactive) | 0.00492 (inactive) | inactive | 26.4% (inactive)
10 | CCN(CC)CCN1C(=O)C(=O)/C(=C(/O)c2c(C)[nH]c(C(=O)OC)c2C)C1c1ccc(OC)cc1 (centres undefined) | 733 | -1.5% (inactive) | -75.7% (inactive) | 194 | -0.146 | -0.0149 | 0.967 | 0.671% (inactive) | -0.449 (inactive) | -4e-05 (inactive) | 0.00528 (inactive) | inactive | 18.4% (inactive)
11 | CCCCCOc1ccc(C(=O)NCC(=O)NCC(=O)OCC)cc1 | 715 | 9.7% (inactive) | -113% (inactive) | 150 | -0.426 | -0.0633 | -0.949 | 1.63% (inactive) | -0.417 (inactive) | -6e-05 (inactive) | 0.00389 (inactive) | inactive | -5.95% (inactive)
12 | Cc1nnc(N2CCOCC2)c2ccccc12 | 590 | -0.6% (inactive) | -63.6% (inactive) | 148 | 0.561 | 0.102 | -1.27 | 1.63% (inactive) | -0.472 (inactive) | -0.000134 (inactive) | 0.00562 (inactive) | inactive | 14.9% (inactive)
13 | O=C(Nc1ccccc1)c1cc(N2CCOCC2)nc2ccccc12 | 667 | -1.5% (inactive) | -114% (inactive) | 149 | 1.08 | 1.33 | -0.63 | 6.51% (inactive) | -0.419 (inactive) | -6.8e-05 (inactive) | 0.00579 (inactive) | inactive | -0.488% (inactive)
